Test results published in the M2OR odorant receptor database.

Legend:
Details in all cases: stereoisomer not certain
UniProt Q8VFP5 = target: T1, UniProt Q8VFP5
T1 sequence (whole entry): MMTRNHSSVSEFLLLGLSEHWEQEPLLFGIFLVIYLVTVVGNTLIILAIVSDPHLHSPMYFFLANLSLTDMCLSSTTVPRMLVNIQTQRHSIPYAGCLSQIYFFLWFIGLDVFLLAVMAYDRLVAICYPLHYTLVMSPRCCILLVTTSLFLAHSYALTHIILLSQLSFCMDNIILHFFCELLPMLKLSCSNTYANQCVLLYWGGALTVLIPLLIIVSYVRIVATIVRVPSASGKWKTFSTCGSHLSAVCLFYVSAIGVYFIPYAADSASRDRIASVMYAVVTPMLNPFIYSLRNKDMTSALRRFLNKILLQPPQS
Method in brief: (§1)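 Assay methods differ from source to source, frequently being transient luciferase assays in mammalian cell lines. For each receptor–molecule pair, the label responsive (active) applies when the original authors judged the measured signal statistically different from baseline, and non-responsive (inactive) applies otherwise.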

UniProt Q8VFZ6 = target: T2, UniProt Q8VFZ6
T2 sequence (whole entry): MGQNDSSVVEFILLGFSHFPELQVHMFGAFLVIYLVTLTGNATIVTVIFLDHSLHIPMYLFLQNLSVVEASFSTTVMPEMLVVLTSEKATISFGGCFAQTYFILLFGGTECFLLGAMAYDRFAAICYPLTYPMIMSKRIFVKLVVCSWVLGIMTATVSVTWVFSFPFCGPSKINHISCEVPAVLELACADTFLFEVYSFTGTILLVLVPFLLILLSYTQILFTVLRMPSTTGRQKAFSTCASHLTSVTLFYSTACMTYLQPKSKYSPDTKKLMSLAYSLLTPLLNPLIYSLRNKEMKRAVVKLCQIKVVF
Method in brief: as §1

UniProt Q8VG01 = target: T3, UniProt Q8VG01
T3 sequence (whole entry): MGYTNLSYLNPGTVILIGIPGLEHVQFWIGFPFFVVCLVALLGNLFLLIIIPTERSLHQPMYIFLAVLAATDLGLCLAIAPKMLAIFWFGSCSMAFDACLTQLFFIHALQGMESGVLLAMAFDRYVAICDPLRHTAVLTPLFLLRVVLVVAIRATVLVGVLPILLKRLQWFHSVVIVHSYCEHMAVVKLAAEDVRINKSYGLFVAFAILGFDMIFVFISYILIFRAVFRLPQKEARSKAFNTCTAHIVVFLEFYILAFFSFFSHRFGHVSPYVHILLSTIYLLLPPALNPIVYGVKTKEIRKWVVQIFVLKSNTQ
Method in brief: as §1

UniProt Q8VG22 = target: T4, UniProt Q8VG22
T4 sequence (whole entry): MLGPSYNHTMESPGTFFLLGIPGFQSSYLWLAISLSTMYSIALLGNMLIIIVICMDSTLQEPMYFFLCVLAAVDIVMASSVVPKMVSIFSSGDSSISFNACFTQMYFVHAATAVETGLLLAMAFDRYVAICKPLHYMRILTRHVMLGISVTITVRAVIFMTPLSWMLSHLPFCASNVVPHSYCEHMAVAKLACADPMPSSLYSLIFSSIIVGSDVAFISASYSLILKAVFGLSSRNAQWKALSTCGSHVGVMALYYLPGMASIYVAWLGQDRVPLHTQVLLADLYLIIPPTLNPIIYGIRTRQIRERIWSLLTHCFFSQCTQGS
Method in brief: as §1

UniProt Q8VG27 = target: T5, UniProt Q8VG27
T5 sequence (whole entry): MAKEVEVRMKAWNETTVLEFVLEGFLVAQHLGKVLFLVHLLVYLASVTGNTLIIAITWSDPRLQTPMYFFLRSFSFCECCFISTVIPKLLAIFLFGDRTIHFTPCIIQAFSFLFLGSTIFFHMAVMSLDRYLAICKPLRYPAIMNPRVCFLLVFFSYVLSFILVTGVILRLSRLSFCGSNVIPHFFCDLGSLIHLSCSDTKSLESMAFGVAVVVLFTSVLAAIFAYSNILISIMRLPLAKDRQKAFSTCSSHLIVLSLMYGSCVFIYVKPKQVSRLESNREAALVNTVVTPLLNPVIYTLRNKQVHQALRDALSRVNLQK
Method in brief: as §1

UniProt Q8VG49 = target: T6, UniProt Q8VG49
T6 sequence (whole entry): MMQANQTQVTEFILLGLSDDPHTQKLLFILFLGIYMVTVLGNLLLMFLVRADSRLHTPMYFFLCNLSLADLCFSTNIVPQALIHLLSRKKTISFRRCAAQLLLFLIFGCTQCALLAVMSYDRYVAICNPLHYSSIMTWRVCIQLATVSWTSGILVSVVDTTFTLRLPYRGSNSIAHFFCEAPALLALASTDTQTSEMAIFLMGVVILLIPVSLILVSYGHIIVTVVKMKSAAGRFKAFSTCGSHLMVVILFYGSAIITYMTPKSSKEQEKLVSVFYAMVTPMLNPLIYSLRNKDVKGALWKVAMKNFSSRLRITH
Method in brief: as §1

UniProt Q8VG53 = target: T7, UniProt Q8VG53
T7 sequence (whole entry): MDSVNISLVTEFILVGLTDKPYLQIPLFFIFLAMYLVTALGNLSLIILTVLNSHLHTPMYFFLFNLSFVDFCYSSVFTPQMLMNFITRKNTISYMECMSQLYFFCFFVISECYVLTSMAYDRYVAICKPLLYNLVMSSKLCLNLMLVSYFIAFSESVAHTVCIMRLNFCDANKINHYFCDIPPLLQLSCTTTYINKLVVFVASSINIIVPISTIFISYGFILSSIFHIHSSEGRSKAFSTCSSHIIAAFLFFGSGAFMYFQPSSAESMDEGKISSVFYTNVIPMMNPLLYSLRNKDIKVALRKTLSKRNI
Method in brief: as §1

UniProt Q8VG64 = target: T8, UniProt Q8VG64
T8 sequence (whole entry): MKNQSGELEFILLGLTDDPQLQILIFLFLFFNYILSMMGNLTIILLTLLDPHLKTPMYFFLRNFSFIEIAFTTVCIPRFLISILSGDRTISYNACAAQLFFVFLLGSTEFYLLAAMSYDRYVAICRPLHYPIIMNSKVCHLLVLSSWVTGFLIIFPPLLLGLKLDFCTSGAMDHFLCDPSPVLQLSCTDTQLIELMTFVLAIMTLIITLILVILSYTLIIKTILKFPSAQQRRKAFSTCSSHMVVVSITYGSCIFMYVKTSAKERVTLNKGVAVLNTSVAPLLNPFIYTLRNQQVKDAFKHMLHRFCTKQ
Method in brief: as §1

UniProt Q8VG77 = target: T9, UniProt Q8VG77
T9 sequence (whole entry): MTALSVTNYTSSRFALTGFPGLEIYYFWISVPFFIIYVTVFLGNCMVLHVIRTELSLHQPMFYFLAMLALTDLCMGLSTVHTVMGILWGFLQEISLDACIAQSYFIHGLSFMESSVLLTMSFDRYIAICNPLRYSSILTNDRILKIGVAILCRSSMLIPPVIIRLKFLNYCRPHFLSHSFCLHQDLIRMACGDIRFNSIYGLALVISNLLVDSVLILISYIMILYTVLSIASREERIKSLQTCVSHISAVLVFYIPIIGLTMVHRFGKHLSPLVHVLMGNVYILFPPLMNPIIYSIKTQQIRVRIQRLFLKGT
Method in brief: as §1

UniProt Q8VG96 = target: T10, UniProt Q8VG96
T10 sequence (whole entry): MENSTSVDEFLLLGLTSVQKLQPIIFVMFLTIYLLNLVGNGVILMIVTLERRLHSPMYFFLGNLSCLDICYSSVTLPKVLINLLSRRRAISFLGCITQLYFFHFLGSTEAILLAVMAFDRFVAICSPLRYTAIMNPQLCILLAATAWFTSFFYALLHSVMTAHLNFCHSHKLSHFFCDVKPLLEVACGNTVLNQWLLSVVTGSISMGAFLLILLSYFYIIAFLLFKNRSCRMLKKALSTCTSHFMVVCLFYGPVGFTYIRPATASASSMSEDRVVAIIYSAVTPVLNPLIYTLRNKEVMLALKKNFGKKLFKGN
Method in brief: as §1

UniProt Q8VGB9 = target: T11, UniProt Q8VGB9
T11 sequence (whole entry): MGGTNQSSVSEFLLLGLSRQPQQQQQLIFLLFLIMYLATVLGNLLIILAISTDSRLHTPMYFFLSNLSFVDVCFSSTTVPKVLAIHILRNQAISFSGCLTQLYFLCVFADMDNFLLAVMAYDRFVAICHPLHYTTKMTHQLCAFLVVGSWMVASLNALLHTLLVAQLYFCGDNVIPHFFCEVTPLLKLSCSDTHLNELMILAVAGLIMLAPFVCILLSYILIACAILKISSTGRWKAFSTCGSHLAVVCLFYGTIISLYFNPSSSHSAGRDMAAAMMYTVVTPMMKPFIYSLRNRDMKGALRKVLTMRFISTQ
Method in brief: as §1

UniProt Q8VG26 = target: UniProt Q8VG26
Method in brief: as §1

UniProt Q8VG28 = target: UniProt Q8VG28
Method in brief: as §1

UniProt Q8VFQ6 = target: UniProt Q8VFQ6
Method in brief: as §1

Measured: odorant receptor agonist call

UniProt Q8VG28, sequence (Q8VG28 as listed by the source): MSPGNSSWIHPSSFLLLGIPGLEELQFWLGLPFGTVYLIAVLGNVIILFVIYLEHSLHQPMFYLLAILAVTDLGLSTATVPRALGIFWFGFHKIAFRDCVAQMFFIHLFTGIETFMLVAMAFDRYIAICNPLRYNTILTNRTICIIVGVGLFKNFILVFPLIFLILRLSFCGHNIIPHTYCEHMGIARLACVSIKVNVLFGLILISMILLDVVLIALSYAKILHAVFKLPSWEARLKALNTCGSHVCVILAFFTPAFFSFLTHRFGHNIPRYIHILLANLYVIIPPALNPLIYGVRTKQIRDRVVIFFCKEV
UniProt Q8VG26, sequence (Q8VG26 as listed by the source): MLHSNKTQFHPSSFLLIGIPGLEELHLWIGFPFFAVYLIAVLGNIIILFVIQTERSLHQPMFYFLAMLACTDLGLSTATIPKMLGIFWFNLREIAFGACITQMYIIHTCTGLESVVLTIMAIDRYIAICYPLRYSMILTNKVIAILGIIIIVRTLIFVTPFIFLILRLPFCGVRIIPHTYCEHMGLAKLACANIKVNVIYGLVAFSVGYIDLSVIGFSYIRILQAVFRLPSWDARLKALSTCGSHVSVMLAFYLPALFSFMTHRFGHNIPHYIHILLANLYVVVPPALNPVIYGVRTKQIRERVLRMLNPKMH
UniProt Q8VFQ6, sequence (Q8VFQ6 as listed by the source): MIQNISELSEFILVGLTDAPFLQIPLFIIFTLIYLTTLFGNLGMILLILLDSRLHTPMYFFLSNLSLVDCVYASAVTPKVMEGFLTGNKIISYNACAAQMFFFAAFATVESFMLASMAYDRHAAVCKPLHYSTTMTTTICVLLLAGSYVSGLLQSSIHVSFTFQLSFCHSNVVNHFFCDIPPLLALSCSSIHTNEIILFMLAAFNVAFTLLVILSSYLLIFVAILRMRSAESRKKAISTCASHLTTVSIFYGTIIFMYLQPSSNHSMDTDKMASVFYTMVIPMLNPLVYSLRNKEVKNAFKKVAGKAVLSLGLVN

O=C1Cc2ccccc2O1
active: UniProt Q8VG22
not listed: UniProt Q8VG26 | UniProt Q8VG28 | UniProt Q8VFQ6
inactive: all other assays above

CCCCCCCCC(=O)O
active: UniProt Q8VG49
not listed: UniProt Q8VG28 | UniProt Q8VFQ6
inactive: all other assays above

CCCCCCO
active: UniProt Q8VG22 | UniProt Q8VGB9
not listed: UniProt Q8VFQ6
inactive: all other assays above

CCCCCC=O
active: UniProt Q8VG77
not listed: UniProt Q8VG26 | UniProt Q8VG28 | UniProt Q8VFQ6
inactive: all other assays above

CCCCCC(=O)CC
not listed: UniProt Q8VG26 | UniProt Q8VG28 | UniProt Q8VFQ6
inactive: all other assays above

O=C(c1ccccc1)c1ccccc1
not listed: UniProt Q8VG26 | UniProt Q8VG28 | UniProt Q8VFQ6
inactive: all other assays above

CC(=O)Oc1ccccc1
active: UniProt Q8VG22 | UniProt Q8VG96
not listed: UniProt Q8VG26 | UniProt Q8VG28 | UniProt Q8VFQ6
inactive: all other assays above

CCCCCCCCO
active: UniProt Q8VFZ6
not listed: UniProt Q8VFQ6
inactive: all other assays above

CCCCCCOC(C)=O
not listed: UniProt Q8VG26 | UniProt Q8VG28 | UniProt Q8VFQ6
inactive: all other assays above

CCCCCCCCS
not listed: UniProt Q8VG26 | UniProt Q8VG28 | UniProt Q8VFQ6
inactive: all other assays above

CC(C)=CCCC(C)CCO (centres undefined)
not listed: UniProt Q8VG26 | UniProt Q8VG28 | UniProt Q8VFQ6
inactive: all other assays above

O=C1CCOc2ccccc21
active: UniProt Q8VG22
not listed: UniProt Q8VG26 | UniProt Q8VG28
inactive: all other assays above

COc1cc(C(=O)O)ccc1O
active: UniProt Q8VG27
not listed: UniProt Q8VG26 | UniProt Q8VG28 | UniProt Q8VFQ6
inactive: all other assays above

CCCCCCCO
active: UniProt Q8VG22
not listed: UniProt Q8VFQ6
inactive: all other assays above

CC12CCC(CC1=O)C2(C)C (centres undefined)
not listed: UniProt Q8VG26 | UniProt Q8VG28 | UniProt Q8VFQ6
inactive: all other assays above

CCCCCCCCCO
not listed: UniProt Q8VFQ6
inactive: all other assays above

CCC(=O)O
not listed: UniProt Q8VG26 | UniProt Q8VG28 | UniProt Q8VFQ6
inactive: all other assays above

CCOC(=O)C(C)C
not listed: UniProt Q8VG26 | UniProt Q8VG28 | UniProt Q8VFQ6
inactive: all other assays above

CCCCCCCC(C)=O
not listed: UniProt Q8VG26 | UniProt Q8VG28 | UniProt Q8VFQ6
inactive: all other assays above

CCCCCOC(=O)CCCCC
not listed: UniProt Q8VG26 | UniProt Q8VG28 | UniProt Q8VFQ6
inactive: all other assays above

CCC(=O)C(=O)CC
active: UniProt Q8VG22 | UniProt Q8VGB9
not listed: UniProt Q8VG26 | UniProt Q8VG28 | UniProt Q8VFQ6
inactive: all other assays above

CCCCCCCCCC(=O)[O-].[H+]
active: UniProt Q8VG27 | UniProt Q8VG28 | UniProt Q8VG49
not listed: UniProt Q8VG26 | UniProt Q8VFQ6
inactive: all other assays above

c1ccccc1
not listed: UniProt Q8VG26 | UniProt Q8VG28 | UniProt Q8VFQ6
inactive: all other assays above
